# Measured values taken from ChEMBL document CHEMBL1122317, “Role of substrate lipophilicity on the N-demethylation and type I binding of 3-O-alkylmorphine analogues” (J Med Chem, 1983).
# How the values were obtained:
# Type in all cases: ADME
# [1] = Rate of ethylmorphine N-demethylase in the presence of various concentrations (uM) at 2000 uM concentration.
# Summary of the method: (§1)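 2 mM 3-O-ethylmorphine was N-demethylated for 10 min at 37 °C by male CD rat liver microsomes (1 mg protein/mL) with an NADPH-generating system, with 0, 20, 200 or 2000 μM added decyl or dodecyl analogue. Formaldehyde was read colorimetrically at 412 nm. Rate is nmol/min/mg protein, from triplicate incubations.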
# [2] = Maximum optimal dose expressed as OD max X 10e-(2/3) mg; ND = no detectable binding spectra.
# Summary of the method: (§2)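 Type I difference spectra recorded at 350–500 nm in washed liver microsomes from fed, untreated 180–250 g male CD rats, 3 mg protein/mL in 0.15 M KCl-0.05 M Tris. Split-beam cuvettes were warmed to 37 °C for 5 min, then substrate added stepwise to the sample side and buffer to the reference. Ks came from double-reciprocal plots of the 390–420 nm absorbance difference. Triplicate determinations.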
# [3] = Rate of ethylmorphine N-demethylase in the presence of various concentrations (uM) at 0 uM concentration.; summary of the method: as §1
# [4] = Rate of ethylmorphine N-demethylase in the presence of various concentrations (uM) at 200 uM concentration.; summary of the method: as §1
# [5] = Rate of ethylmorphine N-demethylase in the presence of various concentrations (uM) at 20 uM concentration.; summary of the method: as §1
# [6] = Spectral dissociation constant of the compound; ND = no detectable binding spectra.; summary of the method: as §2
# [7] = Maximum optimal dose expressed as OD max X 10e-(2/3) mg; summary of the method: as §2
# [8] = Vmax value in O-dealkylation.
# Summary of the method: (§3)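 Octyl[6-3H]morphine N- and O-dealkylation assayed radiometrically in rat liver microsomes (1 mg protein/mL). Triplicate 20-min incubations used eight substrate concentrations from 0.1 to 1.0 mM. Reactions were stopped with acetone and extracted, then metabolites were located by UV, scraped and counted by scintillation. Km and Vmax came from Lineweaver-Burk plots, averaged over three separate studies.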
# [9] = Michaelis constant in N-demethylation.
# Summary of the method: (§4)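 Male CD rat hepatic microsomes (1 mg protein/mL) in 0.15 M KCl-0.05 M Tris with 5 mM MgCl2 and an NADPH-generating system (0.33 mM NADP, 5.5 mM glucose 6-phosphate, 0.67 U/mL G6PDH). Incubated in air for 10 min at 37 °C. Formaldehyde measured colorimetrically with acetylacetone at 412 nm, correcting for substrate-free blanks. Km and Vmax taken from triplicates at 11 substrate concentrations.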
# [10] = Spectral dissociation constant of the compound.; conditions: read-out: Ks; summary of the method: as §2
# [11] = Vmax value in N-demethylation.; summary of the method: as §4
# [12] = Michaelis constant in O-dealkylation.; summary of the method: as §3
smiles,measurement,setting,value
CCCCCCCCCCCCOc1ccc2c3c1OC1C(O)C=CC4C(C2)N(C)CCC341.Cl (configuration not stated),Rate,[1],9.06 nM/min
same,OD max,[2],No detectable binding spectra
same,Rate,[3],8.92 nM/min
same,Rate,[4],8.98 nM/min
same,Rate,[5],8.81 nM/min
same,Ks,[6],No detectable binding spectra
COc1ccc2c3c1O[C@H]1[C@@H](O)C=C[C@H]4[C@@H](C2)N(C)CC[C@@]341.O=S(=O)(O)O,OD max,[7],1.85 mg
CCOc1ccc2c3c1OC1C(O)C=CC4C(C2)N(C)CCC341.Cl (configuration not stated),Vmax,[8],1.86 nM/min
same,Km,[9],245 µM
same,Kd,[10],29.1 µM
same,OD max,[7],1.9 mg
same,Vmax,[11],9.31 nM/min
same,Km,[12],55 µM
CCCCCCCOc1ccc2c3c1OC1C(O)C=CC4C(C2)N(C)CCC341.Cl (configuration not stated),Kd,[10],11.4 µM
same,OD max,[7],1.8 mg
CCCCCCCCCOc1ccc2c3c1OC1C(O)C=CC4C(C2)N(C)CCC341.Cl (configuration not stated),Kd,[10],7.6 µM
same,OD max,[7],2.15 mg
CCCCCCCCCCOc1ccc2c3c1OC1C(O)C=CC4C(C2)N(C)CCC341.Cl (configuration not stated),Rate,[1],9.22 nM/min
same,OD max,[2],No detectable binding spectra
same,Rate,[3],9.11 nM/min
same,Rate,[4],9.12 nM/min
same,Rate,[5],8.92 nM/min
same,Ks,[6],No detectable binding spectra
CCCOc1ccc2c3c1OC1C(O)C=CC4C(C2)N(C)CCC341.Cl (configuration not stated),Kd,[10],28.4 µM
same,OD max,[7],1.8 mg
CCCCCCOc1ccc2c3c1OC1C(O)C=CC4C(C2)N(C)CCC341.Cl (configuration not stated),Kd,[10],12.8 µM
same,OD max,[7],1.9 mg
CCCCCCCCOc1ccc2c3c1OC1C(O)C=CC4C(C2)N(C)CCC341.Cl (configuration not stated),Vmax,[8],3.57 nM/min
same,Km,[9],67 µM
same,Kd,[10],8.8 µM
same,OD max,[7],2.1 mg
same,Vmax,[11],1.98 nM/min
same,Km,[12],125 µM
CCCCCOc1ccc2c3c1OC1C(O)C=CC4C(C2)N(C)CCC341.Cl (configuration not stated),Kd,[10],14.6 µM
same,OD max,[7],2 mg
CCCCOc1ccc2c3c1OC1C(O)C=CC4C(C2)N(C)CCC341.Cl (configuration not stated),Kd,[10],18.1 µM
same,OD max,[7],2.06 mg
